Data published in ChEMBL document CHEMBL3804789, “5-Ene-4-thiazolidinones induce apoptosis in mammalian leukemia cells” (Eur J Med Chem, 2016).
The source made the active and inactive calls. The rule behind the calls is not given here.

Columns and labels:
[1] = (§1) Antiproliferative activity against human HL60 cells after 72 hrs by MTT assay; format: functional, cell-based; details: HL-60, 72 h
How it was run: (§2)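 MTT viability after 72 h continuous exposure. Cells seeded 24 h beforehand at 2,000/well (adherent) or 10,000/well (suspension), then given 0, 0.01, 0.1, 0.5, 1.0 or 10.0 μM compound diluted from 10 mM DMSO stock into RPMI or DMEM with 10% FBS, 37°C, 5% CO2. IC50 taken as concentration killing 50% of cells versus untreated culture.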

[2] = Antiproliferative activity against human SKOV3 cells after 72 hrs by MTT assay; format: functional, cell-based; details: SK-OV-3, 72 h; how it was run: as §2
[3] = molecular target: Mitogen-activated protein kinase; ERK1/ERK2 (Homo sapiens) (UniProt P27361+P28482); test: Activation of ERK1/2 in human HL60 cells at 0.1 to 1 uM after 48 hrs by Western blot analysis; format: cell-based; details: HL-60
Mitogen-activated protein kinase; ERK1/ERK2 (Homo sapiens), sequence (P27361 whole entry, looked up): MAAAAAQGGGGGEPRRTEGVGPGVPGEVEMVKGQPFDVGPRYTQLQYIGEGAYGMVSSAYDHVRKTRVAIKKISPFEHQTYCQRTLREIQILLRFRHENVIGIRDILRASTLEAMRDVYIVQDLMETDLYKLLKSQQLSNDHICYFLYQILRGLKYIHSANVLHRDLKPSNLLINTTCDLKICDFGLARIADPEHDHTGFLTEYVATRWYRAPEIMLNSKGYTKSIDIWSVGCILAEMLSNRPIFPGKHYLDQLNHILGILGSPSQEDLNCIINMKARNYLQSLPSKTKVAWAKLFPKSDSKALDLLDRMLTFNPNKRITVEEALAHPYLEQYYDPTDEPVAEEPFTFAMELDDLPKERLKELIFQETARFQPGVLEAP
Mitogen-activated protein kinase; ERK1/ERK2 (Homo sapiens), sequence (P28482 whole entry, looked up): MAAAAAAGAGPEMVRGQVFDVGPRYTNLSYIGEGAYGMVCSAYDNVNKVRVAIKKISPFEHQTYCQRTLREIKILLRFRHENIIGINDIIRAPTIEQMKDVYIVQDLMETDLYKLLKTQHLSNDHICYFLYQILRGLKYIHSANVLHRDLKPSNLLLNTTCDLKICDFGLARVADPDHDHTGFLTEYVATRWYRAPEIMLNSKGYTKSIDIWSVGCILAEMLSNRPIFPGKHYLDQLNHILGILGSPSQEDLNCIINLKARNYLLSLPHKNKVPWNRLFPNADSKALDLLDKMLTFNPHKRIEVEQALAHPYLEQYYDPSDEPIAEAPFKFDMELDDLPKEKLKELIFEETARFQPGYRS
How it was run: (§3)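 HL-60 cells exposed 48 h; proteins isolated, resolved by SDS/PAGE, transferred to PVDF and immunoblotted. Equal loading checked by re-probing the same membrane for beta-actin. Peroxidase-labelled secondary antibodies at 1:5,000.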

HL-60 [4] = test: Cytotoxicity against human HL60 cells assessed as reduction in cell survival up to 1 uM treated for 30 mins with ROS scavenger N-acetylcysteine measured after 72 hrs by MTT assay; format: functional, cell-based
[5] = molecular target: T1, c-Jun N-terminal kinase, JNK (Homo sapiens) (UniProt P45983+P53779+P45984); test: Inhibition of JNK phosphorylation in human HL60 cells at 0.1 to 1 uM after 48 hrs by Western blot analysis; format: cell-based; details: HL-60; how it was run: as §3
[6] = molecular target: MAP kinase p38 (Homo sapiens) (UniProt O15264+Q15759+Q16539+P53778); test: Induction of MAPK p38 phosphorylation in human HL60 cells at 0.1 to 1 uM after 48 hrs by Western blot analysis; format: cell-based; details: HL-60; how it was run: as §3
HL60/ADR [7] = test: (§4) Antiproliferative activity against human HL60/ADR cells after 72 hrs by MTT assay; format: functional, cell-based; how it was run: as §2
[8] = as §4; format: functional, cell-based; how it was run: as §2
HL-60 [9] = test: Induction of apoptosis in human HL60 cells assessed as apoptotic cells at 0.1 to 1 uM after 48 hrs by Annexin V-FITC/propidium iodide staining based fluorescence microscopic analysis; format: functional, cell-based
How it was run: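 HL-60 cells treated 48 h, pelleted at 2,000 rpm, washed twice in PBS and incubated 15 min in Annexin V binding buffer with 1/20 volume FITC-Annexin V and PI (20.0 μg/mL). Cells examined by fluorescence microscopy on duplicate slides, >500 cells counted per sample.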

[10] = Antiproliferative activity against human HL60 cells measured at 6 hrs by MTT assay; format: functional, cell-based; details: HL-60, 6 h
How it was run: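 Exposure-time series in HL-60 cells: compound present for 3, 6, 24, 48 or 72 h, viability then read by MTT. IC50 is concentration killing 50% of cells relative to untreated culture.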

[11] = molecular target: T1, c-Jun N-terminal kinase, JNK (Homo sapiens); test: Inhibition of JNK in human HL60 cells assessed as increase in phosphorylated STAT3 expression at 0.1 to 1 uM after 48 hrs by Western blot analysis; format: cell-based; details: HL-60; how it was run: as §3
L1210 = test: Antiproliferative activity against mouse L1210 cells after 72 hrs by MTT assay; format: functional, cell-based; details: L1210, 72 h; how it was run: as §2
HL-60 [12] = test: Induction of apoptosis in human HL60 cells assessed as increase in Bax expression at 0.1 to 1 uM after 48 hrs by Western blot analysis; format: functional, cell-based; how it was run: as §3
HL-60 [13] = test: Induction of apoptosis in human HL60 cells assessed as decrease in Bcl-XL expression at 0.1 to 1 uM after 48 hrs by Western blot analysis; format: functional, cell-based; how it was run: as §3
[14] = Antiproliferative activity against mouse KS483 cells after 72 hrs by MTT assay; format: cell-based; details: KS483, 72 h; how it was run: as §2
Jurkat = test: Antiproliferative activity against human Jurkat cells after 72 hrs by MTT assay; format: functional, cell-based; how it was run: as §2
L929 = test: Antiproliferative activity against mouse L929 cells after 72 hrs by MTT assay; format: functional, cell-based; details: L929, 72 h; how it was run: as §2
HL-60 [15] = test: Induction of apoptosis in human HL60 cells assessed as increase in CDK1 expression at 0.1 to 1 uM after 48 hrs by Western blot analysis; format: functional, cell-based; how it was run: as §3
HL-60 [16] = test: Cytotoxicity against human HL60 cells assessed as reduction in cell survival up to 1 uM treated for 30 mins with ROS scavenger ascorbic acid measured after 72 hrs by MTT assay; format: functional, cell-based
[17] = molecular target: T2, Endonuclease G, mitochondrial (Homo sapiens) (UniProt Q14249); test: Activation of endonuclease G in human HL60 cells at 0.1 to 1 uM after 48 hrs by Western blot analysis; format: cell-based; details: HL-60; how it was run: as §3
T2 sequence (whole entry): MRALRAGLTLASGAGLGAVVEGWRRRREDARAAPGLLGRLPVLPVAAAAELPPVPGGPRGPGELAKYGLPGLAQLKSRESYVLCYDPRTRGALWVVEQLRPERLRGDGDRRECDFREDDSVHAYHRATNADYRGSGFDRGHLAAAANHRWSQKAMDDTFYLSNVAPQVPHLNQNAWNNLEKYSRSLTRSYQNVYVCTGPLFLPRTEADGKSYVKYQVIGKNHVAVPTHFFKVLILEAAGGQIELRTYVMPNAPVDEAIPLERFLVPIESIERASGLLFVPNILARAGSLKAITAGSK

MCF7 = test: Antiproliferative activity against human MCF7 cells after 72 hrs by MTT assay; format: functional, cell-based; details: MCF7, 72 h; how it was run: as §2
HL60/ADR [18] = test: Cytotoxicity against human HL60/ADR cells assessed as reduction in cell survival up to 1 uM treated for 30 mins with ROS scavenger N-acetylcysteine measured after 72 hrs by MTT assay; format: functional, cell-based
HL60/ADR [19] = test: Cytotoxicity against human HL60/ADR cells assessed as reduction in cell survival up to 1 uM treated for 30 mins with ROS scavenger ascorbic acid measured after 72 hrs by MTT assay; format: functional, cell-based
HL-60 [20] = test: as §1; format: functional, cell-based; how it was run: as §2
HL-60 [21] = test: Antiproliferative activity against human HL60 cells at 0.01 to 10 uM by MTT assay; format: functional, cell-based; details: TDE = time-dependent effect
How it was run: (§5)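 MTT viability: cells seeded 24 h at 2,000 (adherent) or 10,000 (suspension) per well, then exposed 72 h to 0.01-10.0 μM (0, 0.01, 0.1, 0.5, 1.0, 10.0 μM), diluted from 10 mM DMSO stock into medium with 10% FBS. IC50 is concentration killing 50% of cells relative to untreated control.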

HL60/ADR [22] = test: Antiproliferative activity against human HL60/ADR cells at 0.01 to 10 uM by MTT assay; format: functional, cell-based; details: TDE = time-dependent effect; how it was run: as §5
HL-60 [23] = test: Induction of apoptosis in human HL60 cells assessed as increase in p21 expression at 0.1 to 1 uM after 48 hrs by Western blot analysis; format: functional, cell-based; how it was run: as §3
[24] = Cell cycle arrest in human HL60 cells assessed as accumulation at G0/G1 phase at 0.1 to 1 uM after 8 to 48 hrs by propidium iodide staining based flow cytometry; format: functional; details: HL-60
How it was run: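 HL-60 cells treated 8 and 48 h, washed in PBS, fixed in 70% ethanol and stored at -20°C. Then RNase (10 µg/ml) 30 min at 37°C, propidium iodide (5 µg/ml) 30 min, and cell-cycle distribution read by flow cytometry.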

[25] = molecular target: T3, Retinoblastoma-associated protein (Homo sapiens) (UniProt P06400); test: Inhibition of retinoblastoma protein phosphorylation in human HL60 cells at 0.1 to 1 uM after 48 hrs by Western blot analysis; format: cell-based; details: HL-60; how it was run: as §3
T3 sequence (whole entry): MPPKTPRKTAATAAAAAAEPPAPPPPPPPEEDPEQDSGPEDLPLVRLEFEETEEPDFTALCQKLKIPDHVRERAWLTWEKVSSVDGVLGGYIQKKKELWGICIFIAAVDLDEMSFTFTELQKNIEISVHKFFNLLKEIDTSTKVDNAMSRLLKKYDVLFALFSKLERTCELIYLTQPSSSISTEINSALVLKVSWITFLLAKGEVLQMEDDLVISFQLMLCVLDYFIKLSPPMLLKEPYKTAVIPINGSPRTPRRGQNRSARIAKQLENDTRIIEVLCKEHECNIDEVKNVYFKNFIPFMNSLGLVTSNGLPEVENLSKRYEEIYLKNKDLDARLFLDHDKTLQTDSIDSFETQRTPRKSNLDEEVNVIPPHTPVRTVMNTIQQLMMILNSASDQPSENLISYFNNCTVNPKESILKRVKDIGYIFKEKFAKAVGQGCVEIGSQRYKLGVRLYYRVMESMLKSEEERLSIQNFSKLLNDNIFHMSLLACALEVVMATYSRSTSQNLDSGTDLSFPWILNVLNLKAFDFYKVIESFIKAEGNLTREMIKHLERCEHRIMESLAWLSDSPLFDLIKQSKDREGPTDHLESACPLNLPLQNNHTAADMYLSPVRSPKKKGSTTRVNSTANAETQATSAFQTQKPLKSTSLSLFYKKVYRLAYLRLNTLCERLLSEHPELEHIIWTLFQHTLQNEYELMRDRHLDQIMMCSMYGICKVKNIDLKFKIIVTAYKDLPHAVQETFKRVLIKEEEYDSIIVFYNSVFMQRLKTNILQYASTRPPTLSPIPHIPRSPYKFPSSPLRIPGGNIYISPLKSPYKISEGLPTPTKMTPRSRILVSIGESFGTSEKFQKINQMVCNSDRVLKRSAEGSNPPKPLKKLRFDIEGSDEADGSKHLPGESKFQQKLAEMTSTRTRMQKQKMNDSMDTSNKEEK

[26] = Antiproliferative activity against HEK293T cells after 72 hrs by MTT assay; format: cell-based; details: Homo sapiens, HEK-293T; how it was run: as §2
HL-60 [27] = test: Induction of apoptosis in human HL60 cells assessed as decrease in cyclinD3 expression at 0.1 to 1 uM after 48 hrs by Western blot analysis; format: functional, cell-based; how it was run: as §3

Work on `COc1ccc(C2CC(c3ccc4ccccc4c3)=NN2/C=C2\SC(=S)N(c3ccc(OC(C)=O)cc3)C2=O)cc1` (stereo unspecified) yielded an IC50 [1] greater than 10 µM and an IC50 [2] of 1.1 µM.

In the case of `O=C1/C(=C/N2N=C(c3ccc4ccccc4c3)CC2c2ccccc2O)SC(=S)N1c1cccnc1` (stereo unspecified), the IC50 [1] is reported as 4.06 µM and the IC50 [2] is reported as 5.59 µM.

For `CC(=O)Oc1ccc(N2C(=O)/C(=C/N3N=C(c4ccccc4)CC3c3ccccc3O)SC2=S)cc1` (stereo unspecified), the IC50 [1] was 9.4 µM and the IC50 [2] was 0.244 µM.

Compound `O=C1/C(=C/N2N=C(c3ccccc3)CC2c2ccccc2O)SC(=S)N1c1cccc(C(F)(F)F)c1` (stereo unspecified) has an IC50 [1] greater than 10 µM and an IC50 [2] greater than 10 µM.

In the case of `O=C1NC(=S)S/C1=C\N1N=C(c2ccc(Cl)cc2)CC1c1ccc(Cl)cc1` (stereo unspecified), the IC50 [1] is reported as greater than 10 µM and the IC50 [2] is reported as 9.14 µM.

For `O=C1NC(=S)/C(=C/N2N=C(c3ccc4ccccc4c3)CC2c2ccc(Cl)cc2)S1` (stereo unspecified), the IC50 [1] was 0.156 µM and the IC50 [2] was greater than 10 µM.

`CC(=O)Oc1cccc(N2C(=O)/C(=C/N3N=C(c4ccccc4)CC3c3ccc(N(C)C)cc3)SC2=S)c1` (stereo unspecified) gave an IC50 [1] of 0.1 µM and an IC50 [2] greater than 10 µM.

For `CCN1C(=O)/C(=C/N2N=C(c3ccccc3)CC2c2ccccc2O)SC1=S` (stereo unspecified), the IC50 [1] was greater than 10 µM and the IC50 [2] was greater than 10 µM.

`CN1C(=O)/C(=C/N2N=C(c3ccc4ccccc4c3)CC2c2ccccc2O)SC1=S` (stereo unspecified) gave an IC50 [1] greater than 10 µM and an IC50 [2] greater than 10 µM.

In the case of `CC(=O)Oc1cccc(N2C(=O)/C(=C/N3N=C(c4ccccc4)CC3c3ccccc3O)SC2=S)c1` (stereo unspecified), the Activity [3] is reported as “Active”, the Activity (HL-60 [4]) is reported as “inactive” and the inhibition [5] is reported as “Active”. For the same compound, the Activity [6] was “Active”, the Activity (HL60/ADR [7]) was “Dose-dependent effect” and the IC50 [8] was 1 µM. For the same compound, the Activity (HL-60 [9]) was “Active”, the IC50 [10] was 0.5 µM and the inhibition [11] was “Active”. The IC50 (L1210) was 0.7 µM, the Activity (HL-60 [12]) was “Active” and the Activity (HL-60 [13]) was “Active”. It also gave an IC50 [14] greater than 10 µM, an IC50 (Jurkat) of 1.1 µM and an IC50 (L929) greater than 10 µM. The Activity (HL-60 [15]) was “Active”, the Activity (HL-60 [16]) was “inactive” and the Activity [17] was “Active”. The IC50 (MCF7) was 8.3 µM, the Activity (HL60/ADR [18]) was “inactive” and the Activity (HL60/ADR [19]) was “inactive”. For the same compound, the Activity (HL-60 [20]) was “Dose-dependent effect”, the IC50 [1] was 0.118 µM and the Activity (HL-60 [21]) was “tde”. For the same compound, the Activity (HL60/ADR [22]) was “tde”, the Activity (HL-60 [23]) was “Active” and the Activity [24] was “Active”. For the same compound, the inhibition [25] was “Active”, the IC50 [26] was greater than 10 µM and the Activity (HL-60 [27]) was “Active”. For the same compound, the IC50 [2] was greater than 10 µM.

For `CN(C)c1ccc(C2CC(c3ccccc3)=NN2/C=C2\SC(=S)NC2=O)cc1` (stereo unspecified), the IC50 [1] was greater than 10 µM and the IC50 [2] was greater than 10 µM.
